Screens as filed in PubChem.
Rows were chosen to be rich in hits. Some 3.2% of all compounds tested hit in one or more screens of this group.
FAK blocker: FAK kinase inhibitors, primary screen, biochemical; Focal adhesion kinase 1 (Homo sapiens), Q05397; inhibition, %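 (tested at 7 µM)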; 97,000 compounds, 0.84% hits; biochemical FAK kinase activity assay; in the data active = inhibition above about 19%
Target sequence (Q05397 whole entry, looked up): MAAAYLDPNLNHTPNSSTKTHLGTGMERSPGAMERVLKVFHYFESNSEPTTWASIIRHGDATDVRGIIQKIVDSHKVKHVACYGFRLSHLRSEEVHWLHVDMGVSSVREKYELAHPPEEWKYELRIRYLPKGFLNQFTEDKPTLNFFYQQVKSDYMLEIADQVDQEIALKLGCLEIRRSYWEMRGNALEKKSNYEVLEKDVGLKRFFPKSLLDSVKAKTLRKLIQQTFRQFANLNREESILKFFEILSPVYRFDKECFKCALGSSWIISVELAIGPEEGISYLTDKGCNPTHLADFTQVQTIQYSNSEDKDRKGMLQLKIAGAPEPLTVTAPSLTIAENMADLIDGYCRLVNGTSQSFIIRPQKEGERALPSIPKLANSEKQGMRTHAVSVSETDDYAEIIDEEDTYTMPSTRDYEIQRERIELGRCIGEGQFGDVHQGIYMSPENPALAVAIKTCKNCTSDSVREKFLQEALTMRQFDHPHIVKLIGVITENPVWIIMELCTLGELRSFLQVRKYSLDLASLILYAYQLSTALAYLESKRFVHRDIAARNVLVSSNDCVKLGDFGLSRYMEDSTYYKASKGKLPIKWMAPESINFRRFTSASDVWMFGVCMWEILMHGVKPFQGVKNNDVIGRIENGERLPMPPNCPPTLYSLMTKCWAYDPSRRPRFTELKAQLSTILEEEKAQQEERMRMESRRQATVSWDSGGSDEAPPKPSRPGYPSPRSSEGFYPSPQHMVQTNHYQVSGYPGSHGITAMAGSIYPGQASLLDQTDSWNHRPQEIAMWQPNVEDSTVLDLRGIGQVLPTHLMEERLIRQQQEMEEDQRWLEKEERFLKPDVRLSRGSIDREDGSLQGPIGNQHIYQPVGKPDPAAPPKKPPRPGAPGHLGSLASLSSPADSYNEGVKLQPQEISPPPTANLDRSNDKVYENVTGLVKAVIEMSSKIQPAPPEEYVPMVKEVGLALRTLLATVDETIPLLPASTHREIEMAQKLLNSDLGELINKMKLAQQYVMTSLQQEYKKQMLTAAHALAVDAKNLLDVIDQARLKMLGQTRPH
EphB4 ephrin blk: EphB4-ephrin-B2 interaction antagonists, primary screen, biochemical, TNYL-RAW peptide probe, fluorescence polarization; AID 720, 2007; Ephrin type-B receptor 4 (Homo sapiens), P54760; EphB4 LBD / TNYL-RAW-Alexa532 peptide; inhibition, % at 7 µM; 97,000 compounds, 0.15% hits;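 active = inhibition above the screen-wide mean inhibition plus 3 SD, cut at about 15% in these data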
Plk1 PBD FP: Plk1 polo box domain binding inhibitors, primary screen, biochemical, fluorescence polarization | inhibition, %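 (tested at about 20 µM)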 | Serine/threonine-protein kinase PLK1 (Homo sapiens), P53350 | Plk1 PBD phosphopeptide binding | 97,000 compounds, 0.13% hits; in the data active = inhibition above about 34%, passing the limit was not always enough
PLK1 kinase inh: human PLK1 kinase inhibitors, primary screen, biochemical, TR-FRET; Serine/threonine-protein kinase PLK1 (Homo sapiens), P53350; AID 619, 2007; 97,000 compounds, 0.53% hits; recombinant PLK1 kinase, TR-FRET peptide phosphorylation; inhibition, % at 10 µM;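 active = inhibition of 50% or more in the single-concentration screen; inactive = inhibition below 50%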
Rev-RRE block: HIV-1 Rev-RRE binding inhibitors, primary screen, biochemical, FRET, protein-RNA interaction | P05866 | Rev peptide-RRE RNA binding | inhibition, % at 8 µM | 97,000 compounds, 0.79% hits;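 active = inhibition above the screen-wide mean plus 3 SD, cut at about 35% in these data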
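Test system – labelled RRE RNA duplex and labelled Rev peptide · Signal – fluorescein-to-Cy5 FRET, 480 nm excitation · Evaluation – % inhibition of FRET ratio versus controls · Benchmarks – DMSO low control, neomycin B high control · Incubation – 5 min RNA-compound premix plus 15 min binding step, 25 °C · Medium – HEPES pH 7.5 salt buffer with EDTA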
DAT uptake mod: changed hDAT dopamine uptake under cocaine IC80, either direction, primary screen, cocaine antagonist project, cell-based, LLC-PK1 hDAT, [14C]-dopamine uptake, MLSMR; Sodium-dependent dopamine transporter (Homo sapiens), Q01959; LLC-PK1 hDAT cells, [14C]-dopamine uptake with cocaine IC80; actives deviate in either direction; B-score at 10 µM; 110,000 compounds, 1.3% hits; AID 449768, 2010;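 active = Z score or B-score, a plate-position-corrected score, falls beyond the plate's 99.7% confidence bounds, in either direction; inactive = both scores lie inside the 99.7% bounds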
Large screens that a line does not name were inactive; [ ] = remark or other dose.

CCCn1nnnc1SCC(=O)NCc1ccc2c(c1)OCO2	none
COC(=O)C1C2C=CC3(CN(C(C)C)C(=O)C13)O2 (stereo unspecified)	PLK1 kinase inh 55
O=c1c(Cl)c(N2CCN(S(=O)(=O)c3ccc(F)cc3)CC2)cnn1-c1cccc(Cl)c1	none
CCCc1cc2c(=O)c(-c3ccc4c(c3)OCCO4)c(C)oc2cc1OS(C)(=O)=O	DAT uptake mod 2.8
COc1ccc(C2C=C(c3ccccc3)Nc3nnnn32)cc1 (stereo unspecified)	none
CCC(C)(C(=O)NC1CCCC1)N(C(=O)c1ccccn1)c1ccc(C)cc1 (stereo unspecified)	none
Cc1noc(C)c1C(=O)NCCC1=CCCCC1	none
COc1cc(/C=N/c2oc(-c3ccccc3)cc2C#N)ccc1O	Rev-RRE block 40
CC(C)(C)c1cnnn1-c1ccc(C=O)cc1	DAT uptake mod -2.7
CSc1ccc(C2NC(=O)c3c(sc4c3CCN(C)C4)N2)cc1 (stereo unspecified)	Rev-RRE block 84 (no result: DAT uptake mod)
COCc1nnc(NC(=O)CC(C)C)s1	none
O=C(CN1CCCC1)NCC12CC3CC(CC(C3)C1)C2	none (no result: FAK blocker, EphB4 ephrin blk, Plk1 PBD FP, PLK1 kinase inh, Rev-RRE block)
Cc1cccnc1Nc1nc(-c2ccc(O)cc2)cs1	DAT uptake mod 4.6
O=C(CC(C(=O)N1CCc2ccccc21)n1ccnc1)N1CCc2ccccc2C1 (stereo unspecified)	Rev-RRE block 60 (no result: DAT uptake mod)
CN1CCc2c(sc3c2C(=O)NC(c2ccc(-c4cccc(Cl)c4)o2)N3)C1 (stereo unspecified)	none (no result: FAK blocker, EphB4 ephrin blk, Plk1 PBD FP, PLK1 kinase inh, Rev-RRE block)
O=C(CSc1nnc2scc(-c3ccccc3)n12)c1ccc2c(c1)OCCO2	PLK1 kinase inh 59
CC(C)(C(=O)c1cccnc1)c1cccnc1	none (no result: FAK blocker, EphB4 ephrin blk, Plk1 PBD FP, PLK1 kinase inh, Rev-RRE block)
CCOC(=O)C1CCCN(c2c(Nc3cccc(C)c3)c(=O)c2=O)C1 (stereo unspecified)	PLK1 kinase inh 61
COc1ccccc1NS(=O)(=O)c1cc([N+](=O)[O-])ccc1N/N=C/c1c(C)[nH]c2ccccc12	Rev-RRE block 66[fluorescence artefact?]
CCCCNCc1cc(Br)c(OCc2cccs2)c(OC)c1	none
Cc1cccc(N2CCN(S(=O)(=O)c3ccc4c(c3)CCN4C(=O)CCC(=O)O)CC2C)c1 (stereo unspecified)	none
Cc1ccccc1C(=O)Nc1cccc(C#N)c1	none
CCCCN(C)C(=O)c1cn(CC)c2ccc(S(=O)(=O)N(C)C)cc2c1=O	PLK1 kinase inh 59
Cc1ccc(S(=O)(=O)Nc2cccc(C(=O)Nc3cc(C)ccn3)c2)cc1	none
C=CCOc1ccc(C2C(C(=O)c3cccs3)=C(O)C(=O)N2c2nnc(C)s2)cc1 (stereo unspecified)	Rev-RRE block 102.1[fluorescence artefact?]
Cc1ccc(C(=O)CCC(=O)Nc2cccnc2)cc1C	DAT uptake mod -8.5
c1ccc(-n2nnnc2-n2cnc3ccccc32)cc1	none
Cc1occc1-c1nnc(SCC(=O)N(C)C)o1	none
Cc1[nH]nc2c1C(c1ccoc1)C(C#N)=C(N)O2 (stereo unspecified)	PLK1 kinase inh 55
CCc1ccc(NCc2nc3ccccc3c(=O)[nH]2)cc1	DAT uptake mod -9.2
N#Cc1nc(COc2ccccc2Cl)oc1NCc1cccnc1	none
CCN(CC)c1ccc2cc(C(=O)Nc3ccccn3)c(=O)oc2c1	none (no result: FAK blocker, EphB4 ephrin blk, Plk1 PBD FP, PLK1 kinase inh, Rev-RRE block)
NC(=S)NNc1cc(Cl)cc(Cl)c1	none
O=c1c(/C=N/Nc2ccccc2)c(Sc2nnnn2-c2ccccc2)nc2ccccn12	Rev-RRE block 73[fluorescence artefact?] (no result: DAT uptake mod)
CCOC(=O)c1cnc(SC2CC(=O)N(c3ccc(C)cc3)C2=O)nc1N (stereo unspecified)	none
CCN1CCN(C(=O)CN(c2ccccc2C)S(C)(=O)=O)CC1	none
CCCn1c(CCC(=O)Nc2ccccc2Cc2ccccc2)nc2cc(S(=O)(=O)N3CCOCC3)ccc21	none
CC(C)CN1C(=O)NC(NC(=O)c2ccco2)(C(F)(F)F)C1=O (stereo unspecified)	none
CCCc1cc2c(=O)c(-c3ccc4c(c3)OCCO4)coc2cc1OC(=O)c1ccco1	none
O=C(Nc1ccc(Cl)cc1)Nc1cccnc1	DAT uptake mod -2.3
CCCCOC(=O)C1[C@H]2C(=O)N(c3ccccc3CC)C[C@]23C=C[C@H]1O3 (stereo partly specified)	none
COC(=O)Nc1cccn(Cc2c(Cl)cccc2Cl)c1=O	none
CCOC(=O)N1CCN(C(=O)c2oc3ccc(S(=O)(=O)N4CCCCC4)cc3c2C)CC1	DAT uptake mod 2.99
O=C1CC2(CCCCC2)Oc2ccc(Cl)cc21	none (no result: FAK blocker, EphB4 ephrin blk, Plk1 PBD FP, PLK1 kinase inh, Rev-RRE block)
C1CCN(c2c3c(nc4nnnn24)CCCC3)CC1	none
COC(=O)c1cc2ccccn2c2c(C(=O)OC)c(C(=O)OC)cc1-2	none
Cc1ccc(OCC(O)Cn2c3ccccc3c3ccccc32)cc1 (stereo unspecified)	DAT uptake mod 1.7
Cc1ccc2nc(N/N=C\c3ccc([N+](=O)[O-])o3)nc(-c3ccccc3)c2c1	Rev-RRE block 58 (no result: DAT uptake mod)
Cc1ccc(C2C=C(c3ccccc3)Nc3ncnn32)cc1 (stereo unspecified)	none (no result: FAK blocker, EphB4 ephrin blk, Plk1 PBD FP, PLK1 kinase inh, Rev-RRE block)
CC(C)c1ccc(C(C(=O)NC(C)(C)C)N(C(=O)CNC(=O)c2ccco2)c2cccnc2)cc1 (stereo unspecified)	none
CCNc1nc2[nH]c(=O)c3c(c2s1)OC(N)=C(C#N)C3c1ccc(C)cc1 (stereo unspecified)	Rev-RRE block 86[fluorescence artefact?]
C=CCOc1cccc(C2C(C(=O)c3ccc(C)o3)=C(O)C(=O)N2Cc2ccncc2)c1 (stereo unspecified)	none
Cc1cc(/C=C2\SC(=S)NC2=O)c(C)n1C	Rev-RRE block 54.2
O=C(Nc1nc(=S)ss1)c1ccc(Cl)cc1Cl	none
CC(NC(=O)Cn1cnnn1)C12CC3CC(CC(C3)C1)C2 (stereo unspecified)	DAT uptake mod -3.3
COC(=O)c1ccccc1OCC(=O)N1CCN(c2ccc(OC)cc2)CC1	none
Cc1cc(C)n(C(=O)c2cccc(S(=O)(=O)N3CCOCC3)c2)n1	DAT uptake mod -8.32
CCC(=O)n1nc(-c2ccc(OC)cc2)nc1N	DAT uptake mod -9.5
COC(=O)c1cc2c(C)c(C)c3ccccn3c-2c1C(=O)OC	DAT uptake mod -9.1
N#CC1=C(N)SC(N)=C(C#N)C1c1ccnc2ccccc12	Rev-RRE block 60
